Laboratory results from ChEMBL document CHEMBL4028818, “Tricyclic 4,4-dimethyl-3,4-dihydrochromeno[3,4-d]imidazole derivatives as microsomal prostaglandin E2 synthase-1 (mPGES-1) inhibitors: SAR and in vivo efficacy in hyperalgesia pain model” (Bioorg Med Chem Lett, 2017).
Values belong to the molecule of their own block, whether it stands above or below them.

How the values were obtained:
Format in all cases: cell-based
[1] = target: T1, Prostaglandin E synthase (Homo sapiens, UniProt O14684); assay: Inhibition of recombinant human mPGES-1 expressed in CHO cells assessed as reduction in PGE2 formation using PGH2 a substrate preincubated for 10 mins followed by substrate addition measured after 1 min
T1 sequence (O14684 whole entry): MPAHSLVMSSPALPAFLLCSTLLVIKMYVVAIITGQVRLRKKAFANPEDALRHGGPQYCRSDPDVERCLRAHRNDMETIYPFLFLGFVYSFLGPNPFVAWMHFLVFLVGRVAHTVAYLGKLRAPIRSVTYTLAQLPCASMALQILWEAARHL
In short: (§1)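 mPGES-1 enzyme inhibition. % inhibition values are means of two experiments in duplicate. IC50 values were derived from graphs of at least two experiments in duplicate.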

[2] = target: T1, Prostaglandin E synthase; assay: Inhibition of mPGES-1 in human A549 cells assessed as decrease in IL1beta induced PGE2 release preincubated for 30 mins followed by IL-1beta addition after 16 to 20 hrs by HTRF method
[3] = target: T2, Prostaglandin E synthase (Homo sapiens) (UniProt O14684); assay: Inhibition of recombinant human mPGES-1 expressed in CHO cells assessed as reduction in PGE2 formation at 10 uM using PGH2 a substrate preincubated for 10 mins followed by substrate addition measured after 1 min relative to control; in short: as §1
T2 sequence (whole entry): T1 sequence (O14684 whole entry)

[4] = target: T2, Prostaglandin E synthase (Homo sapiens); assay: Inhibition of recombinant human mPGES-1 expressed in CHO cells assessed as reduction in PGE2 formation at 1 uM using PGH2 a substrate preincubated for 10 mins followed by substrate addition measured after 1 min relative to control; in short: as §1

Structure (SMILES): CC1(C)Oc2cc(C#Cc3c(F)cccc3C(F)(F)F)ccc2-c2nc(-c3c(C#N)cccc3C#N)[nH]c21
IC50 [1]: 12.7 nM | IC50 [2]: 836 nM

Structure (SMILES): CC1(C)Oc2cc(Br)ccc2-c2[nH]c(-c3c(Br)cccc3Br)nc21
inhibition [3]: 92% | IC50 [1]: 710 nM | inhibition [4]: 68.6%

Structure (SMILES): CC1(C)Oc2cc(C(=O)NC3CCCCC3)ccc2-c2nc(-c3c(F)cccc3Cl)[nH]c21
inhibition [3]: 68% | inhibition [4]: 56%

Structure (SMILES): CC1(C)Oc2cc(C#Cc3ccccc3)ccc2-c2[nH]c(-c3c(C#N)cccc3C#N)nc21
IC50 [1]: 24.8 nM | IC50 [2]: 984 nM

Structure (SMILES): Cc1cnc(C#Cc2ccc3c(c2)OC(C)(C)c2[nH]c(-c4c(F)cccc4Cl)nc2-3)s1
IC50 [1]: 465 nM

Structure (SMILES): CC1(C)Oc2nc(C#Cc3ccccc3C(F)(F)F)ccc2-c2nc(-c3c(F)cccc3Cl)[nH]c21
IC50 [1]: 407 nM

Structure (SMILES): CC1(C)Oc2cc(C#Cc3ccccc3C(F)(F)F)ccc2-c2nc(-c3c(Cl)cncc3Cl)[nH]c21
IC50 [1]: 81.3 nM

Structure (SMILES): CC1(C)Oc2cc(C#Cc3c(Cl)cccc3Cl)ccc2-c2nc(-c3c(F)cccc3Cl)[nH]c21
IC50 [1]: 11.2 nM

Structure (SMILES): CC1(C)Oc2nc(C#Cc3c(F)cccc3C(F)(F)F)ccc2-c2nc(-c3c(F)cccc3Cl)[nH]c21
inhibition [3]: 76% | inhibition [4]: 75%

Structure (SMILES): CC1(C)Oc2cc(C#Cc3cc(C(F)(F)F)ccc3Cl)ccc2-c2nc(-c3c(C#N)cccc3C#N)[nH]c21
IC50 [1]: 3.89 nM | IC50 [2]: 1200 nM

Structure (SMILES): CC1(C)Oc2nc(C#Cc3cc(C(F)(F)F)ccc3Cl)ccc2-c2nc(-c3c(F)cccc3Cl)[nH]c21
inhibition [3]: 63% | inhibition [4]: 65%

Structure (SMILES): CC1(C)Oc2cc(C#Cc3cc(F)ccc3C(F)(F)F)ccc2-c2nc(-c3c(Cl)cncc3Cl)[nH]c21
IC50 [1]: 31.5 nM

Structure (SMILES): CC1(C)Oc2cc(C#Cc3cc(C(F)(F)F)ccc3Cl)ccc2-c2nc(-c3c(Cl)cncc3Cl)[nH]c21
IC50 [1]: 33.1 nM

Structure (SMILES): CC1(C)Oc2cc(C#Cc3cc(Cl)ccc3Cl)ccc2-c2nc(-c3c(C#N)cccc3C#N)[nH]c21
IC50 [1]: 12.7 nM | IC50 [2]: 2320 nM

Structure (SMILES): CC1(C)Oc2cc(C#Cc3ccccc3)ccc2-c2nc(-c3c(F)cccc3Cl)[nH]c21
IC50 [1]: 83 nM

Structure (SMILES): CC1(C)Oc2cc(C#Cc3ccncc3F)ccc2-c2nc(-c3c(F)cccc3Cl)[nH]c21
IC50 [1]: 641 nM

Structure (SMILES): CC1(C)Oc2cc(C#Cc3ccccc3Cl)ccc2-c2nc(-c3c(F)cccc3Cl)[nH]c21
IC50 [1]: 64.7 nM

Structure (SMILES): CC1(C)Oc2cc(C#Cc3cccc(Cl)c3Cl)ccc2-c2nc(-c3c(F)cccc3Cl)[nH]c21
IC50 [1]: 35.5 nM

Structure (SMILES): CC1(C)Oc2cc(C#Cc3cccc(Cl)c3)ccc2-c2nc(-c3c(F)cccc3Cl)[nH]c21
IC50 [1]: 39.2 nM

Structure (SMILES): CC1(C)Oc2cc(C#Cc3cncnc3)ccc2-c2nc(-c3c(F)cccc3Cl)[nH]c21
IC50 [1]: 797 nM

Structure (SMILES): CC1(C)Oc2cc(Cl)ccc2-c2[nH]c(-c3c(Br)cccc3Br)nc21
inhibition [3]: 89% | IC50 [1]: 325 nM | inhibition [4]: 74%

Structure (SMILES): CC1(C)Oc2cc(C#Cc3ccc(C(F)(F)F)cc3Cl)ccc2-c2nc(-c3c(F)cncc3Cl)[nH]c21
IC50 [1]: 73.9 nM

Structure (SMILES): CC1(C)Oc2cc(C#Cc3ccccc3C(F)(F)F)ccc2-c2nc(-c3c(F)cncc3Cl)[nH]c21
IC50 [1]: 170 nM

Now from value to molecule:

IC50 [1]: 12.3 nM | IC50 [2]: 691 nM
Structure (SMILES): CC1(C)Oc2cc(C#Cc3c(F)cccc3C(F)(F)F)ccc2-c2[nH]c(-c3c(F)cccc3Cl)nc21

inhibition [3]: 94.1% | inhibition [4]: 40.8%
Structure (SMILES): CC1(C)Oc2cc(Br)ccc2-c2[nH]c(-c3c(F)cccc3Cl)nc21

IC50 [1]: 7.76 nM | IC50 [2]: 2830 nM
Structure (SMILES): CC1(C)Oc2cc(C#Cc3ccc(Cl)cc3C(F)(F)F)ccc2-c2nc(-c3c(F)cccc3Cl)[nH]c21

inhibition [3]: 84.5% | IC50 [1]: 187 nM | inhibition [4]: 83.5%
Structure (SMILES): CC1(C)Oc2cc(C(=O)Nc3ccc(Cl)c(F)c3)ccc2-c2[nH]c(-c3c(F)cccc3Cl)nc21

inhibition [3]: 94.8% | inhibition [4]: 76%
Structure (SMILES): CC1(C)Oc2cc(-c3ccc(Cl)cc3)ccc2-c2[nH]c(-c3c(F)cccc3Cl)nc21

IC50 [1]: 29.3 nM
Structure (SMILES): CC1(C)Oc2cc(C#Cc3cccc(C(F)(F)F)c3)ccc2-c2nc(-c3c(F)cccc3Cl)[nH]c21

IC50 [1]: 15.6 nM | IC50 [2]: 693 nM
Structure (SMILES): CC1(C)Oc2cc(C#Cc3ccccc3C(F)(F)F)ccc2-c2[nH]c(-c3c(F)cccc3Cl)nc21

IC50 [1]: 29.6 nM | IC50 [2]: 1250 nM
Structure (SMILES): CC1(C)Oc2cc(C#Cc3ccc(F)c(C(F)(F)F)c3)ccc2-c2nc(-c3c(F)cccc3Cl)[nH]c21

IC50 [1]: 19.9 nM | IC50 [2]: 578 nM
Structure (SMILES): CC1(C)Oc2cc(C#Cc3ccccc3OC(F)(F)F)ccc2-c2[nH]c(-c3c(F)cccc3Cl)nc21

IC50 [1]: 9.3 nM | IC50 [2]: 1420 nM
Structure (SMILES): CC1(C)Oc2cc(C#Cc3cc(Cl)ccc3Cl)ccc2-c2[nH]c(-c3c(F)cccc3Cl)nc21

IC50 [1]: 61.8 nM
Structure (SMILES): CC1(C)Oc2cc(C#Cc3ccc(C(F)(F)F)cc3)ccc2-c2[nH]c(-c3c(F)cccc3Cl)nc21

IC50 [1]: 25 nM | IC50 [2]: 461 nM
Structure (SMILES): CC1(C)Oc2cc(C#Cc3cc(C(F)(F)F)ccc3F)ccc2-c2nc(-c3c(F)cccc3Cl)[nH]c21

inhibition [3]: 83.6% | inhibition [4]: 70.4%
Structure (SMILES): CC1(C)Oc2cc(C(=O)Nc3cccc(C(F)(F)F)c3)ccc2-c2[nH]c(-c3c(F)cccc3Cl)nc21

inhibition [3]: 75.5% | inhibition [4]: 12.2%
Structure (SMILES): CC1(C)Oc2cc(-c3nc4ccccc4[nH]3)ccc2-c2nc(-c3c(F)cccc3Cl)[nH]c21

inhibition [3]: 86.9% | inhibition [4]: 70.1%
Structure (SMILES): CC1(C)Oc2cc(-c3ccc(OC(F)(F)F)cc3)ccc2-c2[nH]c(-c3c(F)cccc3Cl)nc21

inhibition [3]: 84.2% | inhibition [4]: 44.3%
Structure (SMILES): CC1(C)Oc2cc(I)ccc2-c2[nH]c(-c3c(F)cccc3Cl)nc21

IC50 [1]: 320 nM
Structure (SMILES): CC1(C)Oc2cc(C#Cc3ccc(C(F)(F)F)cn3)ccc2-c2nc(-c3c(F)cccc3Cl)[nH]c21

inhibition [3]: 98.6% | inhibition [4]: 89%
Structure (SMILES): CC1(C)Oc2cc(-c3nc(C4CC4)no3)ccc2-c2[nH]c(-c3c(F)cccc3Cl)nc21

IC50 [1]: 28.2 nM
Structure (SMILES): CC1(C)Oc2cc(C#Cc3ccc(C(F)(F)F)cc3Cl)ccc2-c2nc(-c3c(F)cccc3Cl)[nH]c21

IC50 [1]: 11.8 nM | IC50 [2]: 267 nM
Structure (SMILES): CC1(C)Oc2cc(C#Cc3ccccc3OC(F)(F)F)ccc2-c2[nH]c(-c3c(C#N)cccc3C#N)nc21

inhibition [3]: 92.9% | IC50 [1]: 252 nM | inhibition [4]: 86.7%
Structure (SMILES): CC1(C)Oc2cc(C(=O)Nc3ccc(C(F)(F)F)cc3)ccc2-c2[nH]c(-c3c(F)cccc3Cl)nc21

IC50 [1]: 38.2 nM
Structure (SMILES): CC1(C)Oc2cc(C#Cc3ccc(Cl)cc3)ccc2-c2nc(-c3c(F)cccc3Cl)[nH]c21

inhibition [3]: 67.2% | inhibition [4]: 52.8%
Structure (SMILES): Cc1csc(NC(=O)c2ccc3c(c2)OC(C)(C)c2nc(-c4c(F)cccc4Cl)[nH]c2-3)n1

IC50 [1]: 21 nM | IC50 [2]: 706 nM
Structure (SMILES): CC1(C)Oc2cc(C#Cc3cc(F)ccc3C(F)(F)F)ccc2-c2[nH]c(-c3c(F)cccc3Cl)nc21

inhibition [3]: 83.3% | IC50 [1]: 191 nM | inhibition [4]: 81.4%
Structure (SMILES): CC1(C)Oc2cc(-c3ccc(C(F)(F)F)cc3)ccc2-c2[nH]c(-c3c(F)cccc3Cl)nc21
